Source: PubChem BioAssay (The Scripps Research Institute Molecular Screening Center)
Compounds with a hit are over-represented: about 2.3% of the library has one in this group of screens.
pPAFAH FP inh = pPAFAH (human) enzyme inhibition; AID 463082; recombinant pPAFAH, FP-rhodamine probe fluorescence polarization; Q13093; inhibition, % at 3.39 µM; 330,000 tested, 1.5% active;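 active means inhibition above the mean inhibition across the screen plus 3 SD, cut at about 25% in these data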;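 further: inhibitors block binding of the rhodamine activity-based probe so polarization drops; 0% = enzyme with DMSO and 100% = wells lacking pPAFAH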
TCR CD3 inh = human TCR-CD3 binding inhibition. TAMRA-labeled TCR probe fluorescence, biochemical. inhibition, % at 9.4 µM. 360,000 tested, 0.37% active. AID 651800; in the data active means inhibition above about 19%;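 further: recombinant mutant TCR 2C K166C tagged with TAMRA read by polarization; 0% = receptor in buffer alone and 100% = receptor with positive control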
SIAE primary = inhibitors of human sialic acid acetylesterase SIAE; Q9HAT2; SIAE FP-Rh probe binding, fluorescence polarization; inhibition, % at 9.66 µM; 370,000 tested, 0.69% active;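 active means inhibition above a cutoff: mean of compounds within the control limits plus 3 SD of those, cut at about 17% in these data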;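 further: 0% = plate median of compound wells and 100% = probe without SIAE protein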
HTRA1 inhibitor = inhibitors of human serine peptidase HTRA1. Q92743. recombinant HTRA1, FP-rhodamine activity-based probe, fluorescence polarization. inhibition, % at 5.96 µM. 340,000 tested, 0.5% active. AID 504803; in the data active means inhibition above about 36%;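 further: 0% = enzyme with DMSO and 100% = wells lacking enzyme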
Target sequence (Q92743 whole entry, looked up): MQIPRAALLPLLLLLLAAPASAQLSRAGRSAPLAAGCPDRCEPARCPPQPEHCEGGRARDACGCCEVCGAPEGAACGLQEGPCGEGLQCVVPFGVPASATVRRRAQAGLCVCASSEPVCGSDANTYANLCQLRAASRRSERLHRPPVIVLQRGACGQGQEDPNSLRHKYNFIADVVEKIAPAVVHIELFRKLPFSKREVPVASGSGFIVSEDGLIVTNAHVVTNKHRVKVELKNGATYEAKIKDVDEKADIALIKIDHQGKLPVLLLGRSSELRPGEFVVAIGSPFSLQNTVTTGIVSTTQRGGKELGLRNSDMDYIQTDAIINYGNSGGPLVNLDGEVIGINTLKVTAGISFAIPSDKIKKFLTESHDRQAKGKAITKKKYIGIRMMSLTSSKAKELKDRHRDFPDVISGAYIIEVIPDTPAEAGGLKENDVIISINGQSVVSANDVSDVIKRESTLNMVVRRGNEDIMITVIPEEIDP
mABHD4 FP = ABHD4 (mouse) inhibition, primary FP screen; Q8VD66; purified mABHD4, FP-Rh probe fluorescence polarization; AID 720543; inhibition, % at 8.92 µM; 370,000 tested, 0.54% active;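 active means inhibition exceeding the mean over every tested compound plus 3 SD, cut at about 30% in these data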;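 further: 0% = plate median of compound wells and 100% = S159A mutant with DMSO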
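Assay system: mABHD4 protein; medium: HEPES pH 7.0, NaCl, Pluronic buffer; dosing: 8.92 µM, single dose; schedule: 45 min + 60 min at 25 °C; signal: FP readout, ex 525 nm / em 598 nm; read-out: normalized percent inhibition of probe labeling; repeats: single replicate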
SIAE inh conf = human SIAE inhibition, confirmation | shares compounds with SIAE primary | SIAE FP-Rh activity-based probe, fluorescence polarization | inhibition, % at 9.66 µM | 2,300 tested, 13% active | AID 1117263;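 active means mean inhibition of the replicates above the hit cutoff set in the primary screen, cut at about 17% in these data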;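 further: 0% = SIAE with DMSO and probe and 100% = probe without SIAE; inhibitors lower polarization as more probe stays unbound to SIAE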
Starred values were filed as active, the others as inactive.

Screening OCC1(CCc2ccccc2)CCCN(C/C=C/c2ccccc2)C1 (stereo not drawn) returned pPAFAH FP inh 2, TCR CD3 inh 5, SIAE primary 18*, HTRA1 inhibitor -10, mABHD4 FP -1 and SIAE inh conf -2.
`Cn1c(CCN2CCN(c3ccccn3)CC2)nc2cc(NC(=O)COc3ccccc3)ccc21` gave pPAFAH FP inh 6, TCR CD3 inh 0, SIAE primary 70*, HTRA1 inhibitor 0, mABHD4 FP -3 and SIAE inh conf 1.
Screening CCOC(=O)N1CCN(C2=C(NS(=O)(=O)c3ccc(C)cc3)C(=O)c3ccccc3C2=O)CC1 returned pPAFAH FP inh 11, TCR CD3 inh 2, SIAE primary 20*, HTRA1 inhibitor 17, mABHD4 FP 20 and SIAE inh conf 8.
Screening Cc1ccc(OCc2nnc(SCC(=O)Nc3cccc4ccccc34)n2Cc2ccco2)cc1 returned SIAE primary -12 and mABHD4 FP -13.
Screening Cc1ccc(Cn2c(/C=C/c3ccco3)nc3ccccc32)cc1 returned pPAFAH FP inh 23, TCR CD3 inh -11, SIAE primary 2, HTRA1 inhibitor -17 and mABHD4 FP -14.
Cc1c(CC(=O)O)c(=O)oc2cc(OCc3nn[nH]n3)ccc12 was read as pPAFAH FP inh 0, TCR CD3 inh 7, SIAE primary 18*, HTRA1 inhibitor -2, mABHD4 FP 1 and SIAE inh conf 3.
`CCNC(=O)NC(=O)C(C)Sc1nnc(COc2ccccc2Cl)o1` (stereo not drawn) gave pPAFAH FP inh -4, TCR CD3 inh 4, SIAE primary 29*, HTRA1 inhibitor -2, mABHD4 FP 2 and SIAE inh conf 1.
For O=C(CCN1C(=O)/C(=C/c2ccccc2)SC1=S)NC1CCS(=O)(=O)C1 (stereo not drawn) the results were pPAFAH FP inh 2, TCR CD3 inh 4, SIAE primary 5, HTRA1 inhibitor -1 and mABHD4 FP -4.
`CCN(CC)C(=O)CC[C@H]1CC[C@]2(CCCN(Cc3cccc4ccccc34)C2)O1` gave SIAE primary 2 and mABHD4 FP 0.
`c1cncc(-c2nc(-c3ccc4c(c3)OCCO4)cs2)c1` gave pPAFAH FP inh -1, TCR CD3 inh -8, SIAE primary -2, HTRA1 inhibitor -13 and mABHD4 FP -6.
`Cc1ccn2c(NC3CCCCC3)c(-c3ccc(SC4CCCCC4)cc3)nc2c1` gave TCR CD3 inh 0, SIAE primary 1 and mABHD4 FP 5.
`Cc1cccc(C(=O)Nc2nc3ncccn3c2-c2ccccc2)c1` gave SIAE primary -2 and mABHD4 FP 0.
For O=C(CSc1nc2c(c(=O)n1-c1ccccc1)SCC2)NCC1CCCO1 (stereo not drawn) the results were pPAFAH FP inh 2, TCR CD3 inh -1, SIAE primary 31*, HTRA1 inhibitor 6, mABHD4 FP -3 and SIAE inh conf -4.
Screening COC(=O)C1(C(=O)OC)c2cc3c(cc2CN(S(=O)(=O)c2ccc(C)cc2)C1CC(C)=O)OCO3 (stereo not drawn) returned TCR CD3 inh 1, SIAE primary -1 and mABHD4 FP -6.
C=CCN1C(=O)[C@@H](CC(=O)N2CCN(C(=O)c3ccco3)CC2)[C@]2(C(=O)OCC)CCCCC/C=C/12 was read as SIAE primary 1 and mABHD4 FP -2.
`CCOC(=O)[C@@]12CCCC=C1N(CCc1ccc(Cl)cc1)C(=O)[C@H]2CC(=O)N1CCSCC1` gave SIAE primary 7 and mABHD4 FP -1.
`COc1cc(NS(=O)(=O)c2ccc(NC(=O)CCC(=O)O)cc2)nc(OC)n1` gave pPAFAH FP inh 3, TCR CD3 inh 1, SIAE primary 17*, HTRA1 inhibitor 3, mABHD4 FP 0 and SIAE inh conf -7.
`COc1ccc2[nH]c(=O)c(CN(Cc3nnnn3Cc3ccco3)C3CCCCC3)cc2c1` gave pPAFAH FP inh 9, TCR CD3 inh 1, SIAE primary 0, HTRA1 inhibitor 12 and mABHD4 FP -1.
Screening CC(C)c1ccc(NC2CCCN(C(=O)CN3C(=O)CSC3=O)C2)cc1 (stereo not drawn) returned pPAFAH FP inh 5, TCR CD3 inh -4, SIAE primary 17*, HTRA1 inhibitor 0, mABHD4 FP -3 and SIAE inh conf -1.
For NC(=O)Cc1cccc(C(=O)c2ccccc2)c1N the results were SIAE primary -3 and mABHD4 FP 4.
